# Measurements: ChEMBL document CHEMBL1124944, “Synthesis and in vitro evaluation of some modified 4-thiopyrimidine nucleosides for prevention or reversal of AIDS-associated neurological disorders” (J Med Chem, 1990)
# Columns and labels:
# CCRF-CEM [1] = assay: Concentration of the drug resulting in 50% reduction of the viral cytopathic effect against HIV-1 replication in CEM cells.; type: functional, cell-based; details: Homo sapiens
# Outline: (§1)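 NCI cytoprotection screen: HIV added at low amounts to T4 lymphoid cells (MT-2 or CEM), allowing at least two complete replication cycles to produce cell killing. […] An AZT-treated positive control was run alongside under identical conditions.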
# MT2 [2] = assay: Concentration of the drug resulting in 50% growth inhibition of normal, uninfected cells against HIV-1 replication in MT-2 cells.; type: functional, cell-based; details: Homo sapiens; outline: as §1
# MT2 [3] = assay: Concentration of the drug resulting in 50% reduction of the viral cytopathic effect against HIV-1 replication in MT-2 cells.; type: functional, cell-based; details: Homo sapiens; outline: as §1
# CCRF-CEM [4] = assay: Concentration of the drug resulting in 50% growth inhibition of normal, uninfected cells against HIV-1 replication in CEM cells.; type: functional, cell-based; details: Homo sapiens; outline: as §1
# Deoxycytidine kinase = Deoxycytidine kinase (Homo sapiens, UniProt P27707); assay: Inhibitory affect against rabbit deoxycytidine kinase and represented as molt/4F kinase.; design: species or system Oryctolagus cuniculus; details: target entry is the homologue from another species
# Chain of Deoxycytidine kinase (P27707 whole entry): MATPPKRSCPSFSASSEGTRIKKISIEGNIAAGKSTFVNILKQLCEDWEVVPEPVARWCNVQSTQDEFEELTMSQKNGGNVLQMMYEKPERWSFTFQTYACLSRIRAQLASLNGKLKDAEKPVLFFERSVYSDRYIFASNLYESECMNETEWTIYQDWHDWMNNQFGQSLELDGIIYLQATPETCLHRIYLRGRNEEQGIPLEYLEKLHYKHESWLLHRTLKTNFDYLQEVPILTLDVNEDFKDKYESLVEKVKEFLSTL
# [5] = Ratio of PNS to the PN (Partition coefficient ratio between thio analogue to its oxo analogue)
# Outline: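 Partitioning was between equal volumes of 1-octanol and 100 mM sodium phosphate pH 7.0. Phases were separated by centrifugation and each phase was quantified by UV absorbance at a wavelength chosen from spectra. The ratio is the thio analogue's partition coefficient over that of its oxo parent.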
Structure (SMILES),EC50 (CCRF-CEM [1]) [µM],IC50 (MT2 [2]) [µM],EC50 (MT2 [3]) [µM],IC50 (CCRF-CEM [4]) [µM],Ki (Deoxycytidine kinase) [µM],P ratio [5]
Cc1cn([C@H]2C=C[C@@H](CO)O2)c(=O)[nH]c1=O [STAVUDINE],0.8,71,2,235,–,–
Nc1ccn([C@H]2C=C[C@@H](CO)O2)c(=O)n1,–,–,–,–,4600,–
Cc1cn([C@H]2CC[C@@H](CO)O2)c(=O)[nH]c1=S,31,90,39,93,–,6.41
Cc1cn([C@H]2C=C[C@@H](CO)O2)c(=O)[nH]c1=S,39,> 80,27,> 430,–,5.39
Cc1cn([C@H]2C[C@H](N=[N+]=[N-])[C@@H](CO)O2)c(=O)[nH]c1=S,–,–,–,–,–,6.99
O=c1[nH]c(=S)ccn1[C@H]1CC[C@@H](CO)O1,–,–,–,–,–,1.56
O=c1[nH]c(=S)ccn1[C@H]1C=C[C@@H](CO)O1,–,–,–,–,–,1.23
Cc1cn([C@H]2C[C@H](N=[N+]=[N-])[C@@H](CO)O2)c(=O)[nH]c1=O [ZIDOVUDINE],0.00032,> 970,0.18,> 100,–,–
